Bioassay records from PubChem.
CXCR6 block: blocks human CXCR6 beta-arrestin recruitment. actives 0.36% (n = 360,000). CHO-K1 PathHunter CXCR6 beta-arrestin, luminescence. O00574. inhibition, % at 20 µM. AID 602244; in the data active means inhibition above about 34%, passing the limit was not always enough;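 further: antagonist mode with CXCL16 agonist at 10 nM final; 0% = 10 nM CXCL16 with DMSO and 100% = unstimulated wells without agonist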
Target sequence (O00574 whole entry, looked up): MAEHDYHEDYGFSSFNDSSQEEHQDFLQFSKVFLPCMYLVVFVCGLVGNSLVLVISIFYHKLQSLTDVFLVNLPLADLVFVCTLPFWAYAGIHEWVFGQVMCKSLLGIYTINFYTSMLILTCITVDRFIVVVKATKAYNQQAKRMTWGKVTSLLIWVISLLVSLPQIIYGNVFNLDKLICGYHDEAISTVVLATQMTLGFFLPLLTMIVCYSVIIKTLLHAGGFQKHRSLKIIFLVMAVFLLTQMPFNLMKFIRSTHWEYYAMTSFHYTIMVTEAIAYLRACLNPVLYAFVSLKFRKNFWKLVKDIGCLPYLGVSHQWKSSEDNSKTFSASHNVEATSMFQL
APJ antag: blocks the human apelin receptor APJ. P35414. CHO-K1 APJ beta-arrestin complementation, luminescence. inhibition, % at 20 µM. actives 0.32% (n = 330,000). AID 2521;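 active means inhibition above about 40% at 20 µM, limit read from the data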;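 further: cells challenged with 10 nM apelin-13 agonist together with compound; plate controls were apelin-13 plus DMSO wells for no effect and DMSO wells lacking apelin-13 for full effect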
CCR6 antag: antagonists of human CCR6 receptor | P51684 | CHO-K1 CCR6 PathHunter beta-arrestin, luminescence, CCL20-stimulated | inhibition, % at 20 µM | actives 0.49% (n = 340,000);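 active means compounds whose inhibition of the agonist-driven luminescence signal at 20 µM reaches about 50%, limit read from the data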;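 further: cells stimulated with CCL20 at 14 nM final; plate controls were DMSO with CCL20 for no effect and DMSO without agonist for full effect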
EBI2 block: blocks human EBI2 receptor beta-arrestin signaling; inhibition, % at 5 µM; EBI2 beta-arrestin recruitment, luminescence, 7a,25-OHC stimulated; actives 0.81% (n = 360,000); P32249; in the data active means inhibition above about 38%;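 further: enzyme fragment complementation signal reports receptor beta-arrestin coupling in cells; 0% = agonist plus DMSO wells and 100% = wells without agonist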
APJ ag: agonists of human APJ apelin receptor; P35414; CHO-K1 APJ PathHunter beta-arrestin, luminescence; 0% DMSO wells, 100% apelin; activation, % at 20 µM; actives 0.11% (n = 330,000);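 active means activation more than six SD over the plate average, tested at 20 µM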;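 further: 0% = DMSO alone and 100% = apelin-13 at 10 nM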
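system = engineered CHO-K1 APJ arrestin reporter cells | input = 1000 cells per well | timing = overnight seeding, 90 min compound at 25 °C, 1 h detection | measured by = enzyme-fragment complementation luminescence | read-out = beta-arrestin recruitment to APJ as agonist activity, luminescent signal | control set = negative DMSO alone, positive Apelin-13 at 10 nM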
EBI2 conf: EBI2 (human) antagonism, single concentration confirmation; shares compounds with EBI2 block; EBI2 beta-arrestin luminescence, 7a,25-OHC antagonism; inhibition, % at 5 µM; actives 29% (n = 2,400); AID 651997;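 active means inhibition of at least 50%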
EBI2 ag: counter-screen for EBI2 antagonists: EBI2 agonist activity | EBI2-expressing cells, agonist mode, luminescence, 60 min; 0% vehicle, 100% 7α,25-dihydroxycholesterol control | AID 652000 | 2,400 tested, under 10 active | shares compounds with EBI2 block | activation, % at 5 µM;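 active means activation of at least 50%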
bGal cs: beta-galactosidase inhibition counter-screen. shares compounds with EBI2 block. purified beta-galactosidase, luminescent Galacton Star, 15 min. inhibition, % at 5 µM. actives 1% (n = 2,400). AID 652176;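 active means replicate-average signal at least 3 plate SD below neutral wells, shown as high inhibition, flagging enzyme-inhibiting false positives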;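 further: 0% = DMSO wells with enzyme and 100% = wells lacking enzyme; higher means stronger loss of beta-gal luminescence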
Starred values were filed as active, the others as inactive; . = no result given. An excerpt weighted towards active compounds, which were near 1.5% of everything screened.

SMILES	CXCR6 block	APJ antag	CCR6 antag	EBI2 block	APJ ag	EBI2 conf	EBI2 ag	bGal cs
O=C(NC12CC3CC(CC(C3)C1)C2)C1CC(=O)N(c2ccc(Br)cc2)C1 (stereo not given)	-6	-20	-2	51*	-1	33	1	4
COc1ccc([C@H]2CC(=O)C=C(/C=C/c3ccc(C(F)(F)F)cc3)C2)cc1	6	8	-9	65*	-4	33	0	9
CCOc1ccc(Cl)cc1-c1cc(C(=O)NCc2cc(C(F)(F)F)cc(C(F)(F)F)c2)[nH]n1	-8	.	.	1	.	.	.	.
Cc1[nH]c(-c2ccc(F)cc2)cc1C(=O)N1CCN(c2cccc(Cl)c2)CC1	-4	9	0	91*	-2	61*	-2	-10
COc1cc(-c2nnc(COc3ccc4cc(Br)ccc4c3)o2)cc(OC)c1OC	3	15	8	56*	-1	14	1	1
CCc1ccc(NC(=O)c2ccc(F)c(S(=O)(=O)N(CC)c3ccccc3)c2)cc1	2	-7	21	45*	2	38	-1	-22
O=C(/C=C/c1cccs1)N1CCC2(CC1)Oc1ccc(Cl)cc1C(=O)C21CC(c2cccnc2)=NO1 (stereo not given)	4	0	19	66*	13	18	-1	-12
CSc1ncccc1C(=O)OCC(=O)c1ccccc1	2	9	18	-1	-4	.	.	.
Cc1ccc2c(c1)-c1c(cnn1CC(=O)N(Cc1ccco1)C1CCCCC1)CO2	1	12	18	47*	1	29	1	2
CC(C)NC(=O)N[C@H]1C=C[C@H](CC(=O)NCc2ccc(Oc3ccccc3)cc2)O[C@@H]1CO	.	.	.	-6	.	.	.	.
COCCNc1nc(NCCOC)c2sc(-c3ccccc3)cc2n1	3	.	.	12	.	.	.	.
Cn1cccc1Cc1nnc(SCC(=O)NCCc2ccccc2)n1C	-5	2	-5	-6	-2	.	.	.
CCOc1ccc(S(=O)(=O)N(C)c2ccc(OCC(=O)NCCc3ccc(OC)cc3)cc2)cc1	-4	-4	6	55*	-4	34	0	-1
O=C(NCCc1c[nH]c2ccccc12)c1ccc(Cl)cc1	5	0	9	60*	1	34	-1	-7
N#Cc1ccc(-c2ccc(F)cc2)nc1SCC(=O)Nc1sc2c(c1C#N)CCC2	-1	9	15	53*	-1	33	2	-16
CCn1c(SCC(=O)NNC(=O)c2ccc(OC)cc2)nnc1-c1ccco1	2	-35	3	70*	-1	50	2	5
CCOc1ccc(NC(=S)Nc2cccnc2)cc1	0	18	-8	58*	-1	24	-1	-10
Cc1cccc(C)c1-n1nnnc1C(c1ccnc2ccccc12)N1CCCC1 (stereo not given)	8	.	.	6	.	.	.	.
Cc1ccc(NC(=O)CC(=O)Nc2ccc(C)cc2C)c(C)c1	-29	12	9	-17	-1	.	.	.
O=C(OCc1ccccc1)N1CCC2CC1c1c2cccc1N1CCOCC1 (stereo not given)	-8	.	.	-3	.	.	.	.
Cc1cc(C(=O)NNc2ccc(Cl)cc2)no1	8	24	18	13	-6	.	.	.
CC(Sc1nnc(C2CC2)n1C1CC1)C(=O)N(C)C1(C#N)CCCCC1 (stereo not given)	-9	0	3	-12	-1	.	.	.
O=C(/C=C/c1ccc(OCCCF)cc1)NCc1ccc(Cl)c(Cl)c1	-1	-7	10	44*	3	40	0	5
O=C(Nc1cccc2c1CCCC2)c1cc(C2CCCCN2C(=O)CCCc2ccccc2)on1 (stereo not given)	16	.	.	21	.	.	.	.
COc1ccc(-c2cc(-c3ccccc3)c(C#N)c(S(C)(=O)=O)n2)cc1	3	-6	-4	66*	4	72*	5	8
SMILES	CXCR6 block	APJ antag	CCR6 antag	EBI2 block	APJ ag	EBI2 conf	EBI2 ag	bGal cs
CCCCNC(=O)C1(C)CCN1C(=O)c1cccc(OC(C)=O)c1C (stereo not given)	-10	.	.	-1	.	.	.	.
CC(C)NC(=O)N(C)C[C@H]1Oc2ncc(Br)cc2C(=O)N([C@H](C)CO)C[C@@H]1C	-12	.	.	-4	.	.	.	.
CCc1nc2c(OCc3ccc(Cl)cc3)cccn2c1N(C=O)Cc1ccccc1	6	.	.	4	.	.	.	.
COc1ccc(NC(=O)c2csc(Cc3ccccc3)n2)cc1	-13	9	13	40*	3	35	0	-17
Cc1ccc(OCC(=O)Nc2ccc(N3CCOCC3)cc2)cc1	-5	-5	4	11	4	.	.	.
Cn1cccc1Cc1nnc(SCC(=O)N2CCc3ccccc32)n1CCc1ccccc1	-4	-1	13	68*	-4	40	0	-10
Cc1ccc(S(=O)(=O)N2CCN(C(=O)CCc3c[nH]c4ccccc34)CC2)c(C)c1	2	-8	13	47*	-2	29	-1	-3
COC(=O)c1ccc2nc(-c3ccc(C#N)cc3)c(Cc3ccsc3)n2c1	14	.	.	63*	.	52*	-1	-17
Cc1nc(N2CCCCC2)c2c(C)c(C(=O)Nc3ccccc3C(F)(F)F)sc2n1	-14	6	-5	6	-3	.	.	.
Cc1cccc2c(C(=O)N3CCN(c4ccccc4)CC3)cc(-c3ccncc3)nc12	0	2	4	47*	-2	28	0	-2
CCCc1nc(SCC(=O)NNC(=O)c2ccc(OC)cc2)c2ccccc2n1	-2	-5	8	77*	0	45	0	-14
Cc1ccc(NC(=S)N2CCC(c3ccc(C)cc3)C2)cc1 (stereo not given)	7	11	-4	17	-2	.	.	.
COc1ccc(NC(=O)c2cc3ccccc3o2)cn1	-2	6	4	38*	-3	19	1	7
CC(C)C[C@@H](CN1CCC[C@@H]1CN1C(=S)NC[C@@H]1Cc1ccc(O)cc1)N1C[C@H](Cc2ccc(O)cc2)N(CCc2ccccc2)C1=S	1	.	.	74*	.	19	0	-11
Cc1ccc(/C=N/Nc2ccc3c(C(F)(F)F)cc(C(F)(F)F)nc3n2)cc1	10	15	10	55*	-2	40	2	4
COc1ccc2cc(C(=O)N3CCN(Cc4ccc5c(c4)OCO5)CC3)[nH]c2c1	-9	-17	14	86*	-1	59*	0	6
Cc1ccc(C)c(S(=O)(=O)N2CCN(C(=O)CCNS(=O)(=O)c3ccc(C)c(C)c3)CC2)c1	-3	15	-10	7	-1	.	.	.
COC(=O)c1ccc2nc(-c3ccc(OC)c(OC)c3)c(Cc3cccc(F)c3)n2c1	8	.	.	29	.	.	.	.
CCC(C)(C)C1CCc2[nH]nc(C(=O)NC3CCCCC3)c2C1 (stereo not given)	2	14	7	43*	8	14	0	-4
